Data set [1] concerns Rattus norvegicus. The data set can be described thus: Toxicity in Crl:CD(SD) rat assessed as decrease in lymphocytes at 50 mg/kg/day, po daily via gavage for 14 days measured on day 15 post last dose relative to control. As to conditions: in vivo, 336 h. Further details: scale not given: the % may be the effect or the level left. It counts as organism-based.
Data set [2] in a line: Apparent permeability in RRCK cells. It counts as ADME, cell-based, Canis lupus familiaris, MDCKII-LE. Particulars: dog, MDCK. An outline of the steps: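 Passive permeability measured in RRCK cells, a modified Madin-Darby canine kidney line; Papp reported in 10^-6 cm/s.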
In data set [3] the target is Cytochrome P450 2D6 (Homo sapiens, UniProt P10635). The data set can be described thus: Inhibition of CYP2D6 (unknown origin). It counts as ADME. An outline of the steps: (§1)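 Inhibition of CYP1A2, 2D6, 2C9 and 3A4 reported as IC50, or as percent inhibition at 3 µM.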
Cytochrome P450 2D6, sequence (P10635 whole entry): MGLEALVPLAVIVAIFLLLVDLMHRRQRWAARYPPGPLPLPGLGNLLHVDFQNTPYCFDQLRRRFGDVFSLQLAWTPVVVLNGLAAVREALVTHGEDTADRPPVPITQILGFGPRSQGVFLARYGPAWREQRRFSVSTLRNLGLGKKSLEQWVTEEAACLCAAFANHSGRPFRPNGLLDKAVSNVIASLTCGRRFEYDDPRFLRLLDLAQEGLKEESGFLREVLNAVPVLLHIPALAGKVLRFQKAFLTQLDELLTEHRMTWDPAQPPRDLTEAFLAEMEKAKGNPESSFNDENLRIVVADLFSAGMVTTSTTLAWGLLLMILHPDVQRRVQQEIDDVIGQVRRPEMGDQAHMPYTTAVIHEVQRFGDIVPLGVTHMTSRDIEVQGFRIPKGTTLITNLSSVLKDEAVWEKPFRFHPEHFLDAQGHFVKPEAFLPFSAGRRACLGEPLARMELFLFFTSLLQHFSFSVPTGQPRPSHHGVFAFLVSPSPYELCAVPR
Data set [4] deals with Rattus norvegicus. The data set can be described thus: Toxicity in Crl:CD(SD) rat assessed as decrease in WBC at 50 mg/kg/day, po daily via gavage for 14 days measured on day 15 post last dose relative to control. Particulars: in vivo, 336 h. The class given is organism-based. Further details: scale not given: the % may be the effect or the level left.
For data set [5], the system named is Rattus norvegicus. The data set can be described thus: Reduction in total cholesterol level in Crl:CD(SD) rat at 50 mg/kg/day, po daily via gavage for 14 days measured on day 15 post last dose relative to control. It counts as functional. Further details: scale not given: the % may be the effect or the level left.
The test system of data set [6] is Rattus norvegicus. The data set can be described thus: Toxicity in Crl:CD(SD) rat at 15 mg/kg/day, po daily via gavage for 14 days. It counts as organism-based. Particulars: in vivo, 336 h.
For data set [7], the system named is Rattus norvegicus. The data set can be described thus: Toxicity in Crl:CD(SD) rat assessed as decrease in eosinophils at 50 mg/kg/day, po daily via gavage for 14 days measured on day 15 post last dose relative to control. The class given is organism-based. Further details: scale not given: the % may be the effect or the level left. Particulars: in vivo, 336 h.

For data set [8], the target named is Cytochrome P450 2C9 (Homo sapiens, UniProt P11712). The data set can be described thus: Inhibition of CYP2C9 (unknown origin). The class given is ADME. The method, boiled down:
as §1

Data set [9] is described as follows: Total Cmax in Crl:CD(SD) rat at 15 mg/kg/day, po daily via gavage for 14 days measured on day 14 post last dose up to 24 hrs. Further details: dose 15 mg/kg/day, route oral. The class given is ADME, organism-based. Particulars: in vivo.
Data set [10] is described as follows: Intrinsic clearance in human liver microsomes. It counts as ADME, microsome. Particulars: read-out: CLH. (Liver microsomes are a subcellular fraction often used to study metabolism.)
The nature of data set [11]: Cytotoxicity against human CD34-positive hematopoietic progenitor cells assessed as reduction in cell viability after 72 hrs by CellTiter-Glo assay. It counts as cell-based. (In general: Cellular ATP, detected with luciferase, serves as a proxy for viable cell number.)
The target in data set [12] is 80S Ribosome. The data set can be described thus: Binding affinity to 80S ribosome in human HuH7 cells assessed as inhibition of PCSK9 mRNA translation after overnight incubation by ELISA. The class given is cell-based. As to conditions: huh-7. An outline of the steps: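 Huh7 cells kept in high-glucose DMEM, 10% BSA-free FBS, 2 mM L-glutamine, pen/strep at 37 °C, 5% CO2. Plated 7,500/well with compound or vehicle and incubated overnight (16-20 h). Secreted PCSK9 in the medium read by AlphaLISA: two antibodies to different mature-PCSK9 epitopes, biotinylated antibody 3 nM final, acceptor beads 10 µg/mL, 0.5 h rt; streptavidin donor beads 40 µg/mL, 1 h rt.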
In general terms: ELISA stands for enzyme-linked immunosorbent assay.

Each structure is given as a SMILES string.

In general, Papp refers to the rate of passage across a membrane or cell layer, normalised by area and donor concentration. As usually defined, the IC50 is the midpoint of a concentration-inhibition curve. Broadly, the NOAEL is the highest tested level that showed no adverse finding. The Cmax is the highest concentration seen after dosing.

Cytochrome P450 2C9, sequence (P11712 whole entry): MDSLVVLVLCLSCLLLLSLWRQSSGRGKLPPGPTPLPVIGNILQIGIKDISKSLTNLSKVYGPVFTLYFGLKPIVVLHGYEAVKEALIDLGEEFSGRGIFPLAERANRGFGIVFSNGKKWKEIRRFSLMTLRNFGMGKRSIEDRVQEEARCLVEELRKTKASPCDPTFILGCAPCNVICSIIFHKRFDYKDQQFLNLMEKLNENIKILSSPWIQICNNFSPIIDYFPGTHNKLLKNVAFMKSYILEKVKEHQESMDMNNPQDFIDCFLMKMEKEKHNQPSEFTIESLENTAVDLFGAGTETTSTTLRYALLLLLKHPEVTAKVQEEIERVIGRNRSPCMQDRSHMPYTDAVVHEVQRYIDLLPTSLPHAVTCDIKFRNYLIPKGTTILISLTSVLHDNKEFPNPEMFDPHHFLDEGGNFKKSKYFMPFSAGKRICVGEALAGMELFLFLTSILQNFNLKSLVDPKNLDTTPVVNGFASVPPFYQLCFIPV

Consider `O=C(c1ccc(-n2nnc3cccnc32)cc1)N(c1ncccc1Cl)[C@@H]1CCCNC1`, for which the Activity in data set [1] is 54%; in [4], 52%; in data set [5], 30%; in data set [7], 54%. Further, the Papp in data set [2] is 15 ×10⁻⁶ cm/s. Further, the IC50 in data set [3] is more than 30000 nM; in data set [8], more than 30000 nM; in data set [11], 2700 nM; in data set [12] it was 820 nM. Further, the no-observed-adverse-effect level (NOAEL) in [6] amounted to 478 nM. The molecule also showed a Cmax in [9] of 1640 ng/mL. Moreover, in data set [10], the microsomal CLint amounted to 9.7 µL/min/mg.
